# A selection: hits, their analogues and other compounds. The true share with any hit is near 1.4%.
# OPRM1-OPRD1 ag: agonists of human mu-delta opioid receptor heterodimerization. P35372+P41143. cells, OPRM1-OPRD1 heterodimerization, luminescence. activation, % at 9.3 µM. 340,000 tested, 0.3% active. AID 504326; in the data active = activation above about 18%
# Target sequence (P35372 whole entry, looked up): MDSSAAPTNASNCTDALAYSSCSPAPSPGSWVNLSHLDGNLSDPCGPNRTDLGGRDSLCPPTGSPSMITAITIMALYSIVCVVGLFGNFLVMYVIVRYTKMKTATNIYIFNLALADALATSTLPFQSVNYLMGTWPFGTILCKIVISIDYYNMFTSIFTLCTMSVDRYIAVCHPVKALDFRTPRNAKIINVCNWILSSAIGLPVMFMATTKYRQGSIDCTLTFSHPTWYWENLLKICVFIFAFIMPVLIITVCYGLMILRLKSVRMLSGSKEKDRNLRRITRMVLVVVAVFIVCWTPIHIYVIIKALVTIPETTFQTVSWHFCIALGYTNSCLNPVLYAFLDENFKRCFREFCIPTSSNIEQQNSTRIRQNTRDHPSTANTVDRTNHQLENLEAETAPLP
# Target sequence (P41143 whole entry, looked up): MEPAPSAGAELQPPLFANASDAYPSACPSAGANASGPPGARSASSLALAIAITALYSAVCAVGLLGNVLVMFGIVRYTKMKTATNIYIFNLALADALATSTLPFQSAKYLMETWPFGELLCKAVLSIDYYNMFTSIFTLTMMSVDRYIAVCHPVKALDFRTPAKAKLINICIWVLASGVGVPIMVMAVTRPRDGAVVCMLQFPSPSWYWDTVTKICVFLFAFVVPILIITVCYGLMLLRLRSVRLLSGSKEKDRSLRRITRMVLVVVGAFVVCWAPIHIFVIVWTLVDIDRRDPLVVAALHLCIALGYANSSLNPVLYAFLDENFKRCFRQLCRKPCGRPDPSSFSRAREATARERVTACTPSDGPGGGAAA
# HTR5A inv ag: counter-screen for OPRM1-OPRD1 inverse agonists: human HTR5A inverse agonism. P47898. HTR5A cell line, luminescence. inhibition, % at 9.3 µM. 340,000 tested, 0.083% active. AID 504634; in the data active = inhibition mostly above about 23%, no sharp cut-off; inactive = mostly below about 18%
# OPRM1-OPRD1 inv: inverse agonists of human mu-delta opioid receptor heterodimerization; inhibition, % at 9.3 µM; cell-based MOR-DOR heterodimer luminescence, inverse agonism; P35372+P41143; 340,000 tested, 0.21% active; AID 504357; in the data active = inhibition above about 22%, passing the limit was not always enough
# Lipid droplet: modulators of hepatic lipid droplet formation; AML12 mouse hepatocytes, oleate lipid droplets, BODIPY imaging; inhibition, % at 6.5 µM; 240,000 tested, 0.4% active; AID 1656;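 active = lipid droplet intensity inhibited by at least 50%, with more than 500 cells counted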
#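 Material: mouse AML12 hepatocyte cell line, fixed after treatment; Timing: compound with oleate, overnight; Technique: high-content imaging of BODIPY-stained droplets and DAPI nuclei; Probe or stimulus: oleate, 100 µM final; Dosing: compound at 6.5 µM only.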
# HTR5A ag: HTR5A agonism, opioid heterodimer counter-screen. P47898. HTR5A agonist assay, luminescence, cell-based. activation, % at 9.3 µM. 340,000 tested, 0.61% active. AID 504692; in the data active = activation mostly above about 9.5%, no sharp cut-off; inactive = mostly below about 7.6%
# MOR-DOR inv conf: OPRM1-OPRD1 heterodimer inverse agonism, confirmation; shares compounds with OPRM1-OPRD1 inv; cells expressing OPRM1/OPRD1 heterodimer, luminescence; inhibition, % at 9.3 µM; 580 tested, 20% active; AID 504900; in the data active = inhibition above about 32%
# HTR5A inv count: counter-screen for OPRM1-OPRD1 inverse agonists: human HTR5A inverse agonism; shares compounds with OPRM1-OPRD1 inv; HTR5A-expressing cells, luminescence; inhibition, % at 9.3 µM; 580 tested, under 10 active; AID 504914; call rule not given here
# Numbers stand for hits; . = inactive; / = not tested or not shown.
SMILES,OPRM1-OPRD1 ag,HTR5A inv ag,OPRM1-OPRD1 inv,Lipid droplet,HTR5A ag,MOR-DOR inv conf,HTR5A inv count
Cc1ccc(OCCN2C(=O)C(=O)c3cccc(C)c32)cc1,.,.,42.3,.,.,.,.
Cc1ccc(Nc2nc(N)nc(CCl)n2)cc1,/,/,/,.,/,/,/
Cc1ccc(NC(=O)CSc2ncn[nH]2)cc1,.,.,.,.,.,/,/
CC(=O)Nc1ccc(NC(=O)CCC(=O)OCC(=O)c2ccc(C)c([N+](=O)[O-])c2)cc1,.,20.6,56.8,.,.,36.3,.
Cc1ccc(SCC(=O)OCC(=O)N(CC(C)C)C2CCS(=O)(=O)C2)cc1C (stereo not given),.,.,23.7,/,.,.,.
O=C(Cn1nnc2ccccc21)OCC(=O)c1ccc(Cl)c(Cl)c1,.,.,71.2,.,.,.,.
Cc1ccccc1CS(=O)(=O)c1nnc([C@H](Cc2ccccc2)NC(=O)OC(C)(C)C)o1,.,.,.,/,.,/,/
CC(=O)c1cccc2c(O)c(C3=Nc4ccccc4C3=O)[nH]c12,.,.,36.2,.,.,.,.
CN(C)S(=O)(=O)c1cccc(C(=O)Nc2ccc(S(=O)(=O)N3CCCC3)cc2)c1,.,.,.,.,.,/,/
CN1C(=O)C(O)(C2COC(C)(C)CC2=O)c2ccccc21 (stereo not given),.,.,31.8,/,.,.,.
CC(=O)NC(c1ccc(Cl)cc1)c1c(O)ccc2ccc(O)cc12 (stereo not given),.,.,33.0,.,.,.,.
CCOc1cc(N2CCOCC2)c(OCC)cc1NC(=O)COC(=O)c1ccccc1OC(F)F,.,.,.,/,.,/,/
CCc1ccc(NC(=O)c2cnc(N3CCN(c4ccccn4)CC3)c3ccccc23)cc1,/,/,/,.,/,/,/
Cc1ccc(N2CC(C(=O)OCC(=O)NNC(=O)c3ccccc3)CC2=O)cc1 (stereo not given),.,.,.,/,.,/,/
NC(=S)N/N=C/c1ccc(Br)o1,.,.,.,.,.,/,/
CCOCCCNC(=S)NNC(=O)CCn1nc(C)c(Br)c1C,.,.,45.2,.,.,.,.
FC(F)Oc1ccc(/C=N/n2c(Cc3ccc(Br)cc3)n[nH]c2=S)cc1,.,.,.,.,.,/,/
COc1ccc(NC(=O)NNC(=O)c2ccc3ccccc3c2)cc1OC,.,.,.,.,.,/,/
Cc1[nH]n2c(=O)c3c(nc2c1-c1ccccc1)CCC3,.,.,.,.,.,/,/
COC1CCN(Cc2c(C(=O)N3CCN(C4CCCCC4)CC3)nc3ccccn23)CC1,.,.,.,.,.,/,/
COc1ccc(-c2csc(NC(=O)CN3C(=O)CCC3=O)n2)cc1,.,.,.,.,.,/,/
CC1(C)CN(c2ccccc2)N(C(=O)c2ccc(C#N)cc2)C1=O,.,.,51.5,/,.,.,.
Cc1cc(C)cc(OCC(=O)N(C)CC(=O)Nc2ccc(N3CCOCC3)cc2)c1,.,.,.,/,.,/,/
C/C(O)=C(/C=Nc1ccccc1)C(=O)Nc1ccccc1,.,.,.,.,.,/,/
CC(C)(C)c1ccc(S(=O)(=O)/N=C2\C=C(NS(=O)(=O)c3ccccc3)C(=O)c3ccccc32)cc1,.,.,32.1,.,.,.,.
SMILES,OPRM1-OPRD1 ag,HTR5A inv ag,OPRM1-OPRD1 inv,Lipid droplet,HTR5A ag,MOR-DOR inv conf,HTR5A inv count
COCCC(=O)Nc1c(-c2ccccc2)c2cc(Br)ccc2[nH]c1=O,.,.,.,.,.,/,/
CCN(CC)C(=O)CN1C(=O)C(=O)c2ccccc21,.,.,38.1,.,.,.,.
NC(=O)CC[C@H](NC(=O)c1ccc(F)cc1)C(=O)N1CCN(Cc2ccc3c(c2)OCO3)CC1,.,.,.,/,.,/,/
COc1ccc(S(N)(=O)=O)cc1C(=O)NNC(=O)C1COc2ccccc2O1 (stereo not given),.,.,.,/,.,/,/
C=C(CN(C)C)C(=O)c1ccc(OC2OC(COC(C)=O)C(OC(C)=O)C(OC(C)=O)C2OC(C)=O)cc1 (stereo not given),.,.,.,/,.,/,/
CC(C)(C)NC(=O)Cn1c(Cl)nc2ccccc21,/,/,/,.,/,/,/
N#CC1(Nc2ccccc2)C(=O)Nc2ccccc21 (stereo not given),.,.,56.6,.,.,.,.
O=C(NCc1ccccc1)c1nc(S(=O)(=O)Cc2ccccc2)ncc1Cl,.,.,34.8,.,.,.,.
Cc1ccc(CSc2nnc3c(n2)OC2(Nc4ccccc4-3)C(=O)Nc3ccc(F)cc32)cc1 (stereo not given),.,.,78.7,/,.,70.5,.
Cc1cccc(C)c1OCC(=O)NNC(=S)NC(=O)C1CC1,.,.,36.3,.,.,.,.
COC(=O)CCC/C=C1/SCC(NC(=O)c2ccccc2)C1=O (stereo not given),.,.,33.2,/,.,.,.
O=C(NCc1ccc2c(c1)OCO2)c1nc(S(=O)(=O)Cc2ccccc2F)ncc1Cl,.,.,32.0,.,.,.,.
CCS(=O)(=O)c1nc(S(=O)(=O)c2ccc(C)cc2)c(NCCCn2ccnc2)s1,.,.,.,.,.,/,/
Cn1c(N=Nc2ccccc2)nc2ccccc21,.,.,43.1,.,.,.,.
C[C@H](CO)N1C[C@H](C)[C@@H](CN(C)Cc2ccccc2)Oc2c(NC(=O)C3CC3)cccc2C1=O,.,.,.,/,.,/,/
Oc1ccc(/C=N/Nc2nc(-c3cccnc3)nc3ccccc23)c(O)c1,.,.,.,.,.,/,/
C=CCNC(=S)NCCCCC1NC(=S)N(CC=C)C1=O (stereo not given),.,.,24.7,.,.,.,.
CCC(C)(C)C(=O)Nc1ncc(S(=O)(=O)c2ccc([N+](=O)[O-])cc2)s1,.,.,.,/,.,/,/
CC(C)(C)NC(=O)CN(Cc1cccs1)C(=O)c1csnn1,.,.,.,.,.,/,/
O=C1C(NS(=O)(=O)c2cccs2)=C(N2CCOCC2)C(=O)c2ccccc21,.,.,40.9,.,.,.,.
CC1CN(c2ccccc2)NC1=O (stereo not given),.,.,47.8,.,.,.,.
c1cncc(-c2nnc(-c3cccnc3)nn2)c1,.,.,86.3,/,.,.,.
Cc1ccc(S(=O)(=O)/N=C2\C=C(NS(=O)(=O)c3ccccc3)C(=O)c3ccccc32)c(C)c1,.,.,29.7,/,.,.,.
Cc1nn(CCC(=O)NNC(=S)Nc2ccccc2)c(C)c1Br,.,.,29.9,.,.,.,.
CC1CN(Cc2ccccc2)C(=O)NC1=O (stereo not given),.,.,.,/,.,/,/
O=C(N/N=C/c1cccc2cccnc12)c1ccccc1O,.,.,35.7,.,.,.,.
COc1ccccc1NC(=O)COC(=O)CN1C(=O)C(=O)c2ccccc21,.,.,56.5,.,.,.,.

# Source: PubChem BioAssay (several laboratories)
